The test addresses T1, Muscarinic acetylcholine receptor M2 (Sus scrofa) (UniProt P06199).
T1 sequence (whole entry): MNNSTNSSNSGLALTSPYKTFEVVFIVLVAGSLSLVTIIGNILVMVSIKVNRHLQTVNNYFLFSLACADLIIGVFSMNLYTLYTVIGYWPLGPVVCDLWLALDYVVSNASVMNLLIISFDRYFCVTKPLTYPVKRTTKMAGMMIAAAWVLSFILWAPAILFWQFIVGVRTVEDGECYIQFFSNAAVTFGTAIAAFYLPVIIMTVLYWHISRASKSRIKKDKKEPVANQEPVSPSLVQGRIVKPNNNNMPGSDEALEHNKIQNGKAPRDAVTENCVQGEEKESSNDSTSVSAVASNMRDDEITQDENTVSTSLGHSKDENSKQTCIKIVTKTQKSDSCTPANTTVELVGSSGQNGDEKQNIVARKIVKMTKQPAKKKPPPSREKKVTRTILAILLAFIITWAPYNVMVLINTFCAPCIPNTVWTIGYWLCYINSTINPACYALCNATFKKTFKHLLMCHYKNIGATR
The test can be described thus: Effective concentration for half maximal inhibition of [3H]NMS dissociation from Muscarinic acetylcholine receptor M2 in porcine heart ventricles; Non-active. In a few lines:
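Porcine cardiac homogenates, 0.2 nM [3H]NMS in 4 mM Na2HPO4/1 mM KH2PO4 pH 7.4, 23 °C; preincubated 30 min, then dissociation started with 1 μM atropine with or without modulator. Specific binding sampled over 120 min (complete) or at t=0 and 10 min (two-point). Apparent k-1 expressed as % control; four-parameter logistic fit gives EC0.5,diss. Two to four experiments; nonspecific defined by 10^-6 M atropine; filtration, scintillation counting.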

The structures appear in SMILES notation. The source made the active and inactive calls. No cut-off for these calls is given here.

Regarding `[O-][N+]12CC[C@@]34c5ccccc5N5[C@@H]6OCC=C7C[N+]8([O-])CC[C@]9%10c%11ccccc%11N([C@@H]%11OCC=C(C1)[C@H](C[C@@H]32)C%11[C@H]54)[C@H]9[C@H]6[C@H]7C[C@@H]%108` (stereo partly specified), the pEC0.5 entry is “inactive”.

The values above are taken from ChEMBL document CHEMBL1148351, “Probing the pharmacophore for allosteric ligands of muscarinic M2 receptors: SAR and QSAR studies in a series of bisquaternary salts of caracurine V and related ring systems” (J Med Chem, 2004).
